Sampled rows, rich in hits. Any-hit rate of the full collection: about 2%.
ARNT TACC3 PPI: disruptors of human ARNT/TACC3 interaction | 390,000 tested, 0.66% active | inhibition, % at 9.99 µM | Q9Y6A5 | AlphaScreen His-ARNT PAS-B/GST-TACC3 binding, luminescence; TACC3 fragment carries E629A point mutation;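 active = mean inhibition of replicates at least 50% and at least half of replicates each reaching 50%; inconclusive = half or more replicates reach 50% but mean below 50%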;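 also: 0% = complete ARNT plus TACC3 wells and 100% = ARNT alone without TACC3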
Xi reactivation: activators of X-chromosome reactivation in mouse fibroblasts; XiGFP mouse fibroblasts, % GFP-positive cells imaging, 3 d; cells co-treated with 5-aza-dC sensitizer; scaled so ellipticine positive control = 100%; activation, % at 7.58 µM; 360,000 tested, 0.055% active; AID 743238;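 active = mean normalized replicate activation at least 10% and every replicate at or above 10%; inconclusive = only one of the two criteria met; inactive = mean below 10% and not all replicates reach 10%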;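 also: 0% = median of on-plate neutral control wells and 100% = ellipticine 6 µM median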
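Schedule: 3 d treatment, 15 min room-temperature fixation; system: 68-5-11 XiGFP fibroblast line; buffer or medium: DMEM plus 5-aza-dC sensitizer; control set: ellipticine 6 µM positive control; compound: one concentration, pinned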
SR-BI DiI-HDL act: SR-BI HDL lipid transfer activation; CHO ldlA[mSR-BI] cells, DiI-HDL uptake fluorescence, 3 h; 100 = double the neutral-control signal; activation, % at 12.5 µM; 320,000 tested, 0.096% active; AID 504775;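 active = mean replicate activation of at least 60% and every replicate at or above 60%; inconclusive = mean or all-replicate condition met, but not both; inactive = mean below 60% and not all replicates reaching 60%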;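 also: 0% = median plate neutral-control signal and 100% = twice that signal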
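Test system: SR-BI-overexpressing, LDLR-lacking CHO cells; Also added: labelled HDL, 10 µg/mL; Measured by: bottom-read cell fluorescence after medium removal, ex 550/em 595 nm; Timing: 3 h uptake period with compound, 37 °C; Buffer or medium: F12, 0.5% BSA, 25 mM HEPES; Doses: single compound concentration, delivered by pin transfer.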
SR-BI HDL uptake: blocks mouse SR-BI lipid uptake from DiI-HDL | ldlA[mSR-BI] CHO cells, DiI-HDL uptake fluorescence, 3 h | inhibition, % at 12.5 µM | 320,000 tested, 0.96% active;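 active = mean replicate inhibition of at least 70% and a set share of replicates each scoring 70 or more; inconclusive = meets just one of the two criteria; inactive = fails both criteria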;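 also: 0% = median of neutral control wells and 100% = median of positive control wells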
HGIII-sPLA2 inh: Blocks human group III sPLA2 activity | Q9NZ20 | QFRET BODIPY PC-A2 liposome hydrolysis, fluorescence | inhibition, % at 12.2 µM | 370,000 tested, 0.56% active | AID 743126;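 active = inhibition above mean plus 3 SD of compounds lying within the high and low control bounds, cut at about 19% in these data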;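 also: 0% = median of test compound wells and 100% = no enzyme DMSO wells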
Target sequence (Q9NZ20 whole entry, looked up): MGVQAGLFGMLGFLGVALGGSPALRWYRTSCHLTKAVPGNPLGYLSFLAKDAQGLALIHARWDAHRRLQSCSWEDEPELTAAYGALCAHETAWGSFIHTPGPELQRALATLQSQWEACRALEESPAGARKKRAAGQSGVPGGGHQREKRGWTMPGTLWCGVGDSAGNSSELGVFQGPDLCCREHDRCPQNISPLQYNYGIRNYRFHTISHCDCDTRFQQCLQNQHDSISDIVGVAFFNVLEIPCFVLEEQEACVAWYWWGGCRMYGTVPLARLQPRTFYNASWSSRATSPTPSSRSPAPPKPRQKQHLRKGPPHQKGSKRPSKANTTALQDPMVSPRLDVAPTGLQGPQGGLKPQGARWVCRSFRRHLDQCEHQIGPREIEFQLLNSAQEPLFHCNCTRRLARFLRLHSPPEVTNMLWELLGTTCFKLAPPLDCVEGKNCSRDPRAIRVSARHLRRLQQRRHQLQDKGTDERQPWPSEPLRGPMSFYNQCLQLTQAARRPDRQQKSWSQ
NSD2 HMT inh: NSD2 (human) methyltransferase inhibition; 310,000 tested, 0.54% active; NSD2 peptide methylation, AlphaScreen, 120 min; inhibition, % at 12.5 µM; AID 743445; O96028; in the data active = inhibition above about 50%
* = called active by the depositor; ? = inconclusive; · = not tested or not shown.

SMILES	ARNT TACC3 PPI	Xi reactivation	SR-BI DiI-HDL act	SR-BI HDL uptake	HGIII-sPLA2 inh	NSD2 HMT inh
COc1ccccc1N1CCN(C(=O)CNS(=O)(=O)c2ccc(Br)s2)CC1	0	0	-32	32	-10	0
CC(C)c1ccc(NCCC(=O)c2cccs2)cc1	8	0	-7	7	27*	1
COCCCNC(=S)N1CCCN(c2nc3c(C)c(C)ccc3cc2C#N)CC1	-1	0	-13	13	3	-2
Cn1c(-c2ccccc2)cnc1SCC(N)=O	-3	·	14	-14	10	-9
O=C(O)c1ccc(N/N=C/C=C/c2ccccc2[N+](=O)[O-])cc1	4	0	21	-21	-7	·
COc1ccc(C(=O)N2CCCc3ccccc32)cc1Br	6	0	-58	58	-2	-3
CC(=O)Nc1ccc(NC(=O)c2cc(=O)c3cc(C)c(C)cc3o2)cc1	-16	0	-72	72*	-5	-1
CC1CCCCC12NC(=O)N(CC(=O)Nc1nccs1)C2=O (centres undefined)	-8	0	2	-2	-2	0
CC(C)N=c1cc2n(-c3ccc(Cl)cc3)c3ccccc3nc-2cc1Nc1ccc(Cl)cc1	12	0	-83	83*	15	·
CCN(CC)S(=O)(=O)c1ccc2oc(C(=O)Nc3ccc(OC)cc3OC)c(C)c2c1	-3	·	-77	77*	-2	-4
CCC(=O)NC(NC(=S)Nc1cccc2cccnc12)C(Cl)(Cl)Cl (centres undefined)	·	0	-37	37	-14	3
C=CCn1c(CCNC(=O)c2ccc(Cl)c(Cl)c2)nnc1SCCOc1ccc(OC)cc1	4	·	-50	50	·	3
COc1ccc(NC(=O)Nc2cccc3c2O[C@@H](CN(C)C(=O)Nc2ccc(OC)cc2)[C@@H](C)CN([C@@H](C)CO)C3=O)cc1	-1	0	·	·	·	·
Cc1cccc(-c2cc3nc(C)cc(C)n3n2)c1	·	0	-21	21	-3	-5
O=C1NN(c2ccccc2)C(=O)/C1=C\c1ccccc1	8.4*	0	37	-37	-3	3
Cc1ccc(-c2cc(C(=O)N/N=C/c3c(C)nn(C)c3C)c3ccccc3n2)cc1C	·	·	-86	86*	-11	1
C/C=C/Cn1c(N(C)Cc2ccccc2)nc2c1c(=O)[nH]c(=O)n2C	-7	0	-3	3	6	·
CC(=O)c1cccc(NC(=O)c2cc(S(=O)(=O)N3CCOCC3)cs2)c1	0	0	-78	78*	-8	·
Cc1ccc(NC(=O)c2ccccc2OCC(=O)c2ccccc2)cc1	0	·	-78	78*	-6	0
Cc1c(C(=O)N2CCC[C@H]2C(N)=O)oc2c(F)cccc12	-4	0	?	-245	0	2
Cc1ccc(OCCOCCN(C)C)c(Cl)c1	-1	0	64*	-64	4	-1
Cc1[nH]c2ccccc2c1/C=N/Nc1nc(Nc2ccccc2)nc(N2CCOCC2)n1	6	·	-130	130*	-18	1
O=C(Nc1ccc(Cl)cc1)N[C@@H]1c2c(ccc3ccccc23)OC[C@@H]1CO	1	·	-82	82*	-53	34
COc1ccc(/C(C)=N/NC(=O)c2ccc(CSc3cccc4cccnc34)cc2)cc1OC	0	·	-90	90*	3	3
Nc1c(C(=O)O)ccc2c1C(=O)c1ccccc1C2=O	-4	0	16	-16	-1	19
CC1=NN(C(N)=S)C(=O)C1N=Nc1c(C)n(C)n(-c2ccccc2)c1=O (centres undefined)	47*	0	12	-12	4	4
CCC(=O)Nc1ccc(Cl)c(NC(=O)c2ccc(Br)o2)c1	0	·	·	76*	-3	2

High-throughput results as filed in PubChem BioAssay.
